# Experimental data from paper PMC7551138 (Alzheimer's & Dementia : Translational Research & Clinical …, 2020).
# Experiments:
# Format in all cases: in vivo, human
# healthy elderly subjects [1] = assay: Monitoring of treatment‐emergent adverse events
# Summary of the method: (§1)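 Randomised, double-blind, placebo-controlled trial in healthy subjects aged ≥65 (n=48; 12 active:4 placebo per cohort, placebos pooled). Intranasal test compound 5.5, 11 or 22 mg or 0.9% NaCl b.i.d. for 7 days, 6 h between doses. The 11 mg active subjects later got one open-label oral 16 mg dose of the parent drug. Safety was tracked by TEAEs, nasal examination, vital signs, ECG and safety bloods.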
# healthy elderly subjects [2] = assay: Vital signs; conditions: for Diastolic BP supine / Pulse Rate supine / Systolic BP supine: vs placebo, mean (confidence interval)
# Summary of the method: as §1
# [3] = Plasma pharmacokinetics, non‐compartmental analysis
# [4] = CSF and plasma concentrations, Gln‐1062 11 mg vs 16 mg oral galantamine
# healthy elderly subjects [5] = assay: NeuroCart adaptive tracking test; conditions: vs placebo, mean (confidence interval)
# Summary of the method: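 Joystick task keeping a dot inside a moving circle. Circle speed rises while the dot stays inside and falls when it escapes. The score is % time tracked over 3.5 min, including a 0.5 min run-in. Testing was repeated over time, with extra sessions in the 22 mg cohort. Analysis was mixed-model ANOVA (treatment, time, treatment×time fixed; subject random; baseline covariate), reporting LSM difference versus placebo with CI.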
# healthy elderly subjects [6] = assay: NeuroCart eye movements; conditions: vs placebo, mean (confidence interval)
# Summary of the method: (§2)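 NeuroCart tests were repeated over time during the 7-day b.i.d. intranasal dosing: eye movements, N-back with 3 working-memory-load conditions, pharmaco-EEG, and 100-mm VAS (Bond and Lader mood/alertness/calmness; nausea). In the 22 mg cohort, EEG at 30 min and 3 h post-dose was dropped. Analysis was mixed-model ANOVA (treatment, time, treatment×time fixed; subject random; baseline covariate), giving LSM difference versus placebo with CI.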
# healthy elderly subjects [7] = assay: Visual analogue scales; conditions: vs placebo, mean (confidence interval)
# Summary of the method: as §2
# [8] = 5.5 mg b.i.d. intranasal, within 24 hours after first administration, dosing day 1
# [9] = 22 mg b.i.d. intranasal, within 24 hours after first administration, dosing day 1
# [10] = 5.5 mg b.i.d. intranasal 7 days
smiles,measurement,setting,value
COc1ccc2c3c1O[C@H]1C[C@@H](OC(=O)c4ccccc4)C=C[C@@]31CCN(C)C2 [Gln‐1062],TEAEs within 24 hours: All gastrointestinal disorders,healthy elderly subjects [1]; [8],1 (8.3) number of subjects (percentage
same,TEAEs within 24 hours: Any events,healthy elderly subjects [1]; [8],7 (58.3) number of subjects (percentage
same,TEAEs within 24 hours: Nausea,healthy elderly subjects [1]; [8],1 (8.3) number of subjects (percentage
same,TEAEs within 24 hours: Vomiting,healthy elderly subjects [1]; [8],1 (8.3) number of subjects (percentage
same,TEAEs within 24 hours: Any events,"healthy elderly subjects [1]; 11 mg b.i.d. intranasal, within 24 hours after first administration, dosing day 1",12 (100.0) number of subjects (percentage
same,TEAEs within 24 hours: All gastrointestinal disorders,healthy elderly subjects [1]; [9],6 (50.0) number of subjects (percentage
same,TEAEs within 24 hours: Any events,healthy elderly subjects [1]; [9],12 (100.0) number of subjects (percentage
same,TEAEs within 24 hours: Diarrhea,healthy elderly subjects [1]; [9],2 (16.7) number of subjects (percentage
same,TEAEs within 24 hours: Nausea,healthy elderly subjects [1]; [9],5 (41.7) number of subjects (percentage
same,TEAEs within 24 hours: Vomiting,healthy elderly subjects [1]; [9],3 (25.0) number of subjects (percentage
same,intensity of TEAEs,"healthy elderly subjects [1]; 5.5 to 22 mg b.i.d., 7 days",mild or moderate
same,serious adverse events,"healthy elderly subjects [1]; 5.5 to 22 mg b.i.d., 7 days",no serious adverse events
same,safety and tolerability,healthy elderly subjects [1]; up to 22 mg b.i.d. intranasal for 7 days,safe and well tolerated
same,Diastolic BP supine,healthy elderly subjects [2]; [10],"2.5 (−0.6, 5.6) P = 0.1105 mmHg"
same,Pulse Rate supine,healthy elderly subjects [2]; [10],"−2.5 (−6.4, 1.4) P = 0.2044 bpm"
same,Systolic BP supine,healthy elderly subjects [2]; [10],"5.0 (−0.3, 10.4) P = 0.0644 mmHg"
same,Diastolic BP supine,healthy elderly subjects [2]; 11 mg b.i.d. intranasal 7 days,"0.9 (−2.2, 4.1) P = 0.5566 mmHg"
same,Pulse Rate supine,healthy elderly subjects [2]; 11 mg b.i.d. intranasal 7 days,"−1.0 (−4.9, 2.9) P = 0.6030 bpm"
same,Systolic BP supine,healthy elderly subjects [2]; 11 mg b.i.d. intranasal 7 days,"1.2 (−4.1, 6.5) P = 0.6528 mmHg"
same,Diastolic BP supine,healthy elderly subjects [2]; 22 mg b.i.d. intranasal 7 days,"1.2 (−1.9, 4.3) P = 0.4437 mmHg"
same,Pulse Rate supine,healthy elderly subjects [2]; 22 mg b.i.d. intranasal 7 days,"0.5 (−3.5, 4.4) P = 0.8169 bpm"
same,Systolic BP supine,healthy elderly subjects [2]; 22 mg b.i.d. intranasal 7 days,"1.8 (−3.6, 7.2) P = 0.5098 mmHg"
same,effect on the pulse rate,healthy elderly subjects [2]; all dose levels,No statistically significant effect
same,increase in mean diastolic blood pressure,"healthy elderly subjects [2]; first dosing day, 11 mg",5.1 mm Hg
same,changes in blood and urinary laboratory values and ECG safety parameters,healthy elderly subjects [2]; multiple doses,did not result in clinically significant changes
same,increase in systolic blood pressure,"healthy elderly subjects [2]; seventh day, 5.5 mg",7.6 mm Hg
same,"t1/2 of Gln‐1062 in plasma, mean (± SD)",[3]; 5.5 mg intranasal,1.16 (±0.37) hour
same,"t1/2 of Gln‐1062 in plasma, mean (± SD)",[3]; 22 mg intranasal,2.09 (± 0.58) hour
same,median Tmax of Gln‐1062 in plasma,"[3]; intranasal 5.5, 11 or 22 mg b.i.d., range 0.5 to 1.0 hour",30 min
same,Gln‐1062 concentrations in CSF,[4]; 11 mg Gln‐1062 intranasal,below the limit of quantification
same,"Dose‐corrected plasma and CSF concentrations of galantamine cleaved from Gln‐1062, compared with oral galantamine",[4]; 11 mg Gln‐1062 intranasal vs 16 mg oral galantamine,lower
same,Adaptive tracking,healthy elderly subjects [5]; [10],"0.520 (−0.779, 1.818) P = 0.4240 %‐point"
same,Adaptive tracking,healthy elderly subjects [5]; 11 mg b.i.d. intranasal 7 days,"0.318 (−0.992, 1.627) P = 0.6266 %‐point"
same,Saccadic Inaccuracy,healthy elderly subjects [6]; [10],"0.59 (−0.46, 1.64) P = 0.2627%"
same,Saccadic Peak Velocity,healthy elderly subjects [6]; [10],"−0.06 (−21.97, 21.85) P = 0.9958 deg/s"
same,Saccadic Reaction Time,healthy elderly subjects [6]; [10],"−0.0112 (−0.0224,−0.0001) P = 0.0481 sec"
same,Smooth Pursuit,healthy elderly subjects [6]; [10],"−1.28 (−5.10, 2.53) P = 0.5011%"
same,Saccadic Inaccuracy,healthy elderly subjects [6]; 11 mg b.i.d. intranasal 7 days,"0.20 (−0.89, 1.30) P = 0.7099%"
same,Saccadic Peak Velocity,healthy elderly subjects [6]; 11 mg b.i.d. intranasal 7 days,"5.03 (−17.82, 27.87) P = 0.6588 deg/s"
same,Saccadic Reaction Time,healthy elderly subjects [6]; 11 mg b.i.d. intranasal 7 days,"−0.0018 (−0.0134, 0.0098) P = 0.7546 sec"
same,Smooth Pursuit,healthy elderly subjects [6]; 11 mg b.i.d. intranasal 7 days,"−0.10 (−4.04, 3.84) P = 0.9597%"
same,Saccadic Inaccuracy,healthy elderly subjects [6]; 22 mg b.i.d. intranasal 7 days,"0.51 (−0.56, 1.58) P = 0.3393%"
same,Saccadic Peak Velocity,healthy elderly subjects [6]; 22 mg b.i.d. intranasal 7 days,"8.63 (−13.65, 30.91) P = 0.4379 deg/s"
same,Saccadic Reaction Time,healthy elderly subjects [6]; 22 mg b.i.d. intranasal 7 days,"−0.0013 (−0.0126, 0.0101) P = 0.8228 sec"
same,Smooth Pursuit,healthy elderly subjects [6]; 22 mg b.i.d. intranasal 7 days,"2.00 (−1.88, 5.88) P = 0.3039%"
same,VAS Alertness,healthy elderly subjects [7]; [10],"−1.09 (−3.74, 1.57) P = 0.4134 mm"
same,VAS Calmness,healthy elderly subjects [7]; [10],"0.44 (−2.59, 3.48) P = 0.7694 mm"
same,VAS Mood,healthy elderly subjects [7]; [10],"−0.92 (−3.98, 2.13) P = 0.5462 mm"
same,VAS Alertness,healthy elderly subjects [7]; 11 mg b.i.d. intranasal 7 days,"0.63 (−2.15, 3.41) P = 0.6514 mm"
same,VAS Calmness,healthy elderly subjects [7]; 11 mg b.i.d. intranasal 7 days,"0.27 (−2.86, 3.40) P = 0.8615 mm"
same,VAS Mood,healthy elderly subjects [7]; 11 mg b.i.d. intranasal 7 days,"−0.49 (−3.59, 2.62) P = 0.7530 mm"
same,VAS Alertness,healthy elderly subjects [7]; 22 mg b.i.d. intranasal 7 days,"−0.21 (−2.86, 2.44) p = 0.8735 mm"
same,VAS Calmness,healthy elderly subjects [7]; 22 mg b.i.d. intranasal 7 days,"0.44 (−2.61, 3.49) P = 0.7734 mm"
